Assays:
[1] = target: T1, Metabotropic glutamate receptor 4 (Homo sapiens, UniProt Q14833); experiment: Positive allosteric modulation of human mGlu4 receptor expressed in CHO cells coexpressing Gqi5 assessed as potentiation of glutamate-induced calcium mobilization relative to (-)-PHCCC; type: functional, cell-based
Procedure, shortened: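 CHO cells stably expressing human mGlu4 with chimeric Gqi5, plated overnight, loaded 45 min at 37 °C with 1 µM Fluo-4 AM. Compound (10-point, 1:3 dilutions) was added about 2.5 min before an EC20 glutamate, then EC80 glutamate 2 min later. Ca2+ fluorescence read at 470/540 nm. Four-parameter logistic fit.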

[2] = target: T1, Metabotropic glutamate receptor 4; experiment: Positive allosteric modulator activity at human mGlu4 receptor expressed in CHO cells expressing Gqi5 by calcium mobilization assay
[3] = target: Metabotropic glutamate receptor 4 (Rattus norvegicus, UniProt P31423); experiment: Positive allosteric modulator activity at rat mGlu4 receptor by thallium flux assay
[4] = target: Metabotropic glutamate receptor 4 (Rattus norvegicus) (UniProt P31423); experiment: Positive allosteric modulator activity at rat mGlu4 receptor by thallium flux assay at 30 uM relative to glutamate
[5] = target: Metabotropic glutamate receptor 4 (Rattus norvegicus) (UniProt P31423); experiment: Positive allosteric modulation of rat mGlu4 receptor assessed as potentiation of glutamate-induced thallium flux relative to (-)-PHCCC; design: concentration or dose not given beside the values

T1 sequence (Q14833 whole entry): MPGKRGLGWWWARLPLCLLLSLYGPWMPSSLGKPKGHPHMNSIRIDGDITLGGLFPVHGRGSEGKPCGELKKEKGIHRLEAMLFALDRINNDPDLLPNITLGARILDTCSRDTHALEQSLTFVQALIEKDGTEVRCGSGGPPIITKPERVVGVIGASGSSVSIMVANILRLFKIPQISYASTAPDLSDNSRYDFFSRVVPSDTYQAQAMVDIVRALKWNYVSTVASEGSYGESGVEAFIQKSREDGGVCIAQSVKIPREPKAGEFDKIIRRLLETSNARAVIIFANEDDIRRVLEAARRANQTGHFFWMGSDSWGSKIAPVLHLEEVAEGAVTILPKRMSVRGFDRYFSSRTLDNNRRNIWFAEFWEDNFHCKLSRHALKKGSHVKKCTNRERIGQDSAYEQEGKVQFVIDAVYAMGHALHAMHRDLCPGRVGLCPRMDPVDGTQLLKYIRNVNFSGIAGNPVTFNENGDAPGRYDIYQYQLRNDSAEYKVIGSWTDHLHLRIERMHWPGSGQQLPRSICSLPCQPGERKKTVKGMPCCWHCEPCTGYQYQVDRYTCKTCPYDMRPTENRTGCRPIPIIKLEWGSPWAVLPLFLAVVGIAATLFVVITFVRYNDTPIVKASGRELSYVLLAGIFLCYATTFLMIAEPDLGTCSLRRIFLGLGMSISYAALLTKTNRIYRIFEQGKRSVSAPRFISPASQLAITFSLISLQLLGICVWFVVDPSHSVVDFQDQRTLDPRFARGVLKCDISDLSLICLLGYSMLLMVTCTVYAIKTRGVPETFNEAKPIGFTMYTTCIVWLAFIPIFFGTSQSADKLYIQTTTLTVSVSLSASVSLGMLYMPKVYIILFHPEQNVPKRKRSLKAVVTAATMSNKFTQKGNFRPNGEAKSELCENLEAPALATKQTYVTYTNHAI
Metabotropic glutamate receptor 4 (Rattus norvegicus, UniProt P31423), sequence (P31423 whole entry): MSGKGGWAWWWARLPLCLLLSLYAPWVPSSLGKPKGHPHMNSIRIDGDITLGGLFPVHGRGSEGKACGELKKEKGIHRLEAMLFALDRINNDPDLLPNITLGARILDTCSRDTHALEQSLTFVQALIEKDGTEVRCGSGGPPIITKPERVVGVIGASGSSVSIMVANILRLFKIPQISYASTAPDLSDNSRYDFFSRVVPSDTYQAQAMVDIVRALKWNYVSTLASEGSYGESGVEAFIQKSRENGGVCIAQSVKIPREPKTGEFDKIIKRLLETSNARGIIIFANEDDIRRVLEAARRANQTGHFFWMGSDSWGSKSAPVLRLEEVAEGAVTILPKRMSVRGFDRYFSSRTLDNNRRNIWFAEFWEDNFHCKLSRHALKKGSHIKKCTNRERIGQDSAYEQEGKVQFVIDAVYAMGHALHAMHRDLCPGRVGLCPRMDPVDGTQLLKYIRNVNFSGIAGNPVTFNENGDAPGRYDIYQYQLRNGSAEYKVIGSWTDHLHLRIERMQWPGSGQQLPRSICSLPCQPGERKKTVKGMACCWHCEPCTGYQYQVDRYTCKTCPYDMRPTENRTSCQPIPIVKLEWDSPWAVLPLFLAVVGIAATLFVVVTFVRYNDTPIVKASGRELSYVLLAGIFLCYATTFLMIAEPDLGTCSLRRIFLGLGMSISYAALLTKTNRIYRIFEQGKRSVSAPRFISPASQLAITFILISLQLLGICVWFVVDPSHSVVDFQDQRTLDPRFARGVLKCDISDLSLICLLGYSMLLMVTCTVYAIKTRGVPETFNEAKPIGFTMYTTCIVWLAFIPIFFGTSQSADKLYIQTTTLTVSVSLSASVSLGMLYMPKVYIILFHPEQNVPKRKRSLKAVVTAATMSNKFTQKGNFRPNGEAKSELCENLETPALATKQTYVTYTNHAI
Metabotropic glutamate receptor 4 (Rattus norvegicus), sequence (P31423 whole entry): as above

| SMILES | Activity [1] [%] | EC50 [2] [nM] | EC50 ([2]; cho) | EC50 [3] [nM] | fold change (FC) [4] | Activity [5] [%] |
| --- | --- | --- | --- | --- | --- | --- |
| O=C(Nc1ccc(N2C(=O)[C@@H]3[C@H](C2=O)[C@@H]2CC[C@H]3O2)c(Cl)c1)c1ccccn1 | 90 | 1300 |  |  |  |  |
| O=C(Nc1ccc(N2S(=O)(=O)c3ccccc3S2(=O)=O)cc1)c1cccnc1 | 27.7 |  | Not Active |  |  |  |
| O=S1(=O)c2ccccc2S(=O)(=O)N1c1ccc(NCc2ccccn2)cc1 | 110 | 1800 |  |  |  |  |
| COc1cccc(C(=O)Nc2ccc(N3S(=O)(=O)c4ccccc4S3(=O)=O)cc2)n1 | 22 |  | Not Active |  |  |  |
| O=C(Nc1ccc(N2C(=O)CCC2=O)c(Cl)c1)c1ccccn1 | 74 | 6200 |  |  |  |  |
| O=C(Nc1ccc(N2S(=O)(=O)c3ccccc3S2(=O)=O)cc1)c1cccc(F)n1 | 76.7 | 1800 |  |  |  |  |
| O=C(Nc1ccc(N2S(=O)(=O)c3ccccc3S2(=O)=O)cc1)c1cscn1 | 123 | 104 |  | 105 | 7.3 | 115 |
| O=C(Nc1ccc(N2S(=O)(=O)c3ccccc3S2(=O)=O)cc1)c1ccco1 | 110 | 226 |  |  |  |  |
| O=C(Nc1ccc(N2S(=O)(=O)c3ccccc3S2(=O)=O)cc1)C1CCCCC1 | 48.3 | 765 |  |  |  |  |
| O=C(Nc1ccc(N2S(=O)(=O)c3ccccc3S2(=O)=O)cc1)c1ccncc1 | 22.3 |  | Not Active |  |  |  |
| CC1(C)[C@@H]2C(=O)N(c3ccc(NC(=O)c4ccccn4)cc3Cl)C(=O)[C@@H]21 | 100 |  |  |  | 5.5 | 105 |
| O=C(Nc1ccc(N2S(=O)(=O)c3ccccc3S2(=O)=O)cc1F)c1ccccn1 | 67.7 | 1100 |  |  |  |  |
| O=C(Nc1ccc(N2C(=O)[C@@H]3[C@H](C2=O)[C@H]2C=C[C@@H]3CC2)c(Cl)c1)c1ccccn1 | 120 |  |  |  | 5.2 | 122 |
| CC1(c2ccccc2)CC(=O)N(c2ccc(NC(=O)c3ccccn3)cc2Cl)C1=O (racemic) | 124 |  |  |  | 16.7 | 131 |
| O=C(Nc1ccccn1)c1ccc(N2S(=O)(=O)c3ccccc3S2(=O)=O)cc1 | 30.7 |  | Not Active |  |  |  |
| O=C(Nc1ccc(N2C(=O)c3ccccc3C2=O)c(Cl)c1)c1ccccn1 | 104 |  |  | 66.8 | 23.6 | 132 |
| O=C(Nc1ccc(N2S(=O)(=O)c3ccccc3S2(=O)=O)cc1)c1cncs1 | 39.7 |  | Not Active |  |  |  |
| O=C(Nc1ccc(N2C(=O)c3cccc(Cl)c3C2=O)c(Cl)c1)c1ccccn1 | 130 |  |  | 34.9 | 83 | 137 |
| O=S1(=O)c2ccccc2S(=O)(=O)N1c1ccc(NC2(c3ccccn3)CC2)cc1 | 62.7 | 6400 |  |  |  |  |
| O=C(Nc1ccc(N2C(=O)[C@H]3CCCC[C@H]3C2=O)c(Cl)c1)c1ccccn1 | 107 |  |  | 645 | 8.3 | 129 |
| O=C(Nc1ccc(N2S(=O)(=O)c3ccccc3S2(=O)=O)cc1)c1nccs1 | 122 | 353 |  | 201 | 4.7 | 127 |
| O=C(Nc1ccc(N2S(=O)(=O)c3ccccc3S2(=O)=O)cc1)c1ccncn1 | 100 | 179 |  | 242 | 3.3 | 103 |
| O=C(Nc1ccc(N2CCCS2(=O)=O)cc1)c1ccccn1 | 25 |  | Not Active |  |  |  |
| O=C(Nc1ccc(N2S(=O)(=O)c3ccccc3S2(=O)=O)cc1)c1ccccc1 | 65 | 402 |  |  |  |  |
| CC1(C)CC(=O)N(c2ccc(NC(=O)c3ccccn3)cc2Cl)C1=O | 82 | 1400 |  |  |  |  |
